In ChEMBL document CHEMBL3588803, “Design, synthesis and pharmacology of 1,1-bistrifluoromethylcarbinol derivatives as liver X receptor β-selective agonists” (Bioorg Med Chem Lett, 2015):

How the values were obtained:
Hamster [1] = experiment: Hypolipidemic effect in Bio F1B hamster fed with high fat and cholesterol diet assessed as HDL-cholesterol level at 10 mg/kg, po relative to control; type: functional, Cricetinae
Hamster [2] = experiment: Hypolipidemic effect in Bio F1B hamster fed with high fat and cholesterol diet assessed as total cholesterol level at 100 mg/kg, po relative to control; type: functional, Cricetinae
[3] = Plasma concentration in CE-2 chow diet-fed golden Syrian hamster at 100 mg/kg, po after 6 hrs by HPLC-LC-MS/MS method; type: ADME, organism-based, Mesocricetus auratus
Procedure, shortened: (§1)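 Hamsters on chow diet received a single oral dose of 100 mg/kg. Heparin plasma was drawn from a forearm vein at 0.5, 1, 2, 3, 4, 6, 8, 10 and 24 h after dosing. Concentrations of parent drug and its carboxylic acid metabolite were measured in plasma.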

Hamster [4] = experiment: Increase in ABCA1 gene expression in Bio F1B hamster intestine at 100 mg/kg, po; type: functional, Cricetinae
Procedure, shortened: (§2)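 Bio F1B hamsters were fed a high-fat, high-cholesterol diet and dosed orally. Gene expression was measured in intestine (ABCA1, ABCG5, ABCG8) and in peripheral blood (ABCA1).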

Hamster [5] = experiment: Increase in ABCG8 gene expression in Bio F1B hamster intestine at 30 mg/kg, po; type: functional, Cricetinae; procedure, shortened: as §2
Hamster [6] = experiment: Increase in ABCA1 gene expression in Bio F1B hamster intestine at 10 to 100 mg/kg, po; type: functional, organism-based; details: Cricetinae
Hamster [7] = experiment: Increase in ABCG5 gene expression in Bio F1B hamster intestine at 30 mg/kg, po; type: functional, Cricetinae; procedure, shortened: as §2
Hamster [8] = experiment: Increase in ABCA1 gene expression in Bio F1B hamster peripheral blood at 30 mg/kg, po; type: functional, Cricetinae; procedure, shortened: as §2
Hamster [9] = experiment: Hypolipidemic effect in Bio F1B hamster fed with high fat and cholesterol diet assessed as LDL-cholesterol level at 100 mg/kg, po relative to control; type: functional, Cricetinae
[10] = Plasma concentration in CE-2 chow diet-fed golden Syrian hamster at 100 mg/kg, po after 1 hr by HPLC-LC-MS/MS method; type: ADME, organism-based, Mesocricetus auratus; procedure, shortened: as §1
Hamster [11] = experiment: Increase in ABCA1 gene expression in Bio F1B hamster intestine at 10 mg/kg, po; type: functional, Cricetinae
Hamster [12] = experiment: Hypolipidemic effect in Bio F1B hamster fed with high fat and cholesterol diet assessed as LDL-cholesterol level at 30 mg/kg, po relative to control; type: functional, Cricetinae
Hamster [13] = experiment: Effect in lipid profiles in Bio F1B hamster fed with high fat and cholesterol diet assessed as triglyceride level at 30 mg/kg, po relative to control; type: organism-based; details: cricetinae, in vivo
[14] = Cmax in CE-2 chow diet-fed golden Syrian hamster at 100 mg/kg, po after 6 hrs by HPLC-LC-MS/MS method; type: ADME, organism-based, Mesocricetus auratus; parameters: dose 100 mg/kg, route oral; details: in vivo; procedure, shortened: as §1
[15] = Plasma concentration in CE-2 chow diet-fed golden Syrian hamster at 100 mg/kg, po after 24 hrs by HPLC-LC-MS/MS method; type: ADME, organism-based, Mesocricetus auratus; procedure, shortened: as §1
[16] = Plasma concentration in CE-2 chow diet-fed golden Syrian hamster at 100 mg/kg, po after 10 hrs by HPLC-LC-MS/MS method; type: ADME, organism-based, Mesocricetus auratus; procedure, shortened: as §1
[17] = Plasma concentration in CE-2 chow diet-fed golden Syrian hamster assessed as 4-(4-(1,1,1,3,3,3-Hexafluoro-2-hydroxypropan-2-yl)-2,6-di-n-propylphenoxy)-butanoic acid level at 100 mg/kg, po after 2 hrs by HPLC-LC-MS/MS method; type: ADME, organism-based, Mesocricetus auratus; details: in vivo; procedure, shortened: as §1
Hamster [18] = experiment: Hypolipidemic effect in Bio F1B hamster fed with high fat and cholesterol diet assessed as total cholesterol level at 30 mg/kg, po relative to control; type: functional, Cricetinae
[19] = Plasma concentration in CE-2 chow diet-fed golden Syrian hamster at 100 mg/kg, po after 4 hrs by HPLC-LC-MS/MS method; type: ADME, organism-based, Mesocricetus auratus; procedure, shortened: as §1
Hamster [20] = experiment: Hypolipidemic effect in Bio F1B hamster fed with high fat and cholesterol diet assessed as HDL-cholesterol level at 30 mg/kg, po relative to control; type: functional, Cricetinae
[21] = Plasma concentration in CE-2 chow diet-fed golden Syrian hamster assessed as 4-(4-(1,1,1,3,3,3-Hexafluoro-2-hydroxypropan-2-yl)-2,6-di-n-propylphenoxy)-butanoic acid level at 100 mg/kg, po after 10 hrs by HPLC-LC-MS/MS method; type: ADME, organism-based, Mesocricetus auratus; details: in vivo; procedure, shortened: as §1
[22] = Plasma concentration in CE-2 chow diet-fed golden Syrian hamster assessed as 4-(4-(1,1,1,3,3,3-Hexafluoro-2-hydroxypropan-2-yl)-2,6-di-n-propylphenoxy)-butanoic acid level at 100 mg/kg, po after 0.5 hrs by HPLC-LC-MS/MS method; type: ADME, organism-based, Mesocricetus auratus; details: in vivo; procedure, shortened: as §1
[23] = Plasma concentration in CE-2 chow diet-fed golden Syrian hamster at 100 mg/kg, po after 8 hrs by HPLC-LC-MS/MS method; type: ADME, organism-based, Mesocricetus auratus; procedure, shortened: as §1
Hamster [24] = experiment: Increase in ABCG5 gene expression in Bio F1B hamster intestine at 100 mg/kg, po; type: functional, Cricetinae; procedure, shortened: as §2
Hamster [25] = experiment: Effect in lipid profiles in Bio F1B hamster fed with high fat and cholesterol diet assessed as triglyceride level at 100 mg/kg, po relative to control; type: organism-based; details: cricetinae, in vivo
[26] = Plasma concentration in CE-2 chow diet-fed golden Syrian hamster assessed as 4-(4-(1,1,1,3,3,3-Hexafluoro-2-hydroxypropan-2-yl)-2,6-di-n-propylphenoxy)-butanoic acid level at 100 mg/kg, po after 3 hrs by HPLC-LC-MS/MS method; type: ADME, organism-based, Mesocricetus auratus; details: in vivo; procedure, shortened: as §1
[27] = Plasma concentration in CE-2 chow diet-fed golden Syrian hamster assessed as 4-(4-(1,1,1,3,3,3-Hexafluoro-2-hydroxypropan-2-yl)-2,6-di-n-propylphenoxy)-butanoic acid level at 100 mg/kg, po after 8 hrs by HPLC-LC-MS/MS method; type: ADME, organism-based, Mesocricetus auratus; details: in vivo; procedure, shortened: as §1
[28] = Plasma concentration in CE-2 chow diet-fed golden Syrian hamster assessed as 4-(4-(1,1,1,3,3,3-Hexafluoro-2-hydroxypropan-2-yl)-2,6-di-n-propylphenoxy)-butanoic acid level at 100 mg/kg, po after 1 hr by HPLC-LC-MS/MS method; type: ADME, organism-based, Mesocricetus auratus; details: in vivo; procedure, shortened: as §1
Hamster [29] = experiment: Hypolipidemic effect in Bio F1B hamster fed with high fat and cholesterol diet assessed as lipid-accumulation area in aortic arch at 10 mg/kg, po relative to control; type: functional, Cricetinae
Hamster [30] = experiment: Increase in ABCA1 gene expression in Bio F1B hamster peripheral blood at 100 mg/kg, po; type: functional, Cricetinae; procedure, shortened: as §2
Hamster [31] = experiment: Increase in ABCA1 gene expression in Bio F1B hamster intestine at 30 mg/kg, po; type: functional, Cricetinae; procedure, shortened: as §2
[32] = Plasma concentration in CE-2 chow diet-fed golden Syrian hamster assessed as 4-(4-(1,1,1,3,3,3-Hexafluoro-2-hydroxypropan-2-yl)-2,6-di-n-propylphenoxy)-butanoic acid level at 100 mg/kg, po after 4 hrs by HPLC-LC-MS/MS method; type: ADME, organism-based, Mesocricetus auratus; details: in vivo; procedure, shortened: as §1
[33] = Plasma concentration in CE-2 chow diet-fed golden Syrian hamster assessed as 4-(4-(1,1,1,3,3,3-Hexafluoro-2-hydroxypropan-2-yl)-2,6-di-n-propylphenoxy)-butanoic acid level at 100 mg/kg, po after 6 hrs by HPLC-LC-MS/MS method; type: ADME, organism-based, Mesocricetus auratus; details: in vivo; procedure, shortened: as §1
[34] = Plasma concentration in CE-2 chow diet-fed golden Syrian hamster assessed as 4-(4-(1,1,1,3,3,3-Hexafluoro-2-hydroxypropan-2-yl)-2,6-di-n-propylphenoxy)-butanoic acid level at 100 mg/kg, po after 24 hrs by HPLC-LC-MS/MS method; type: ADME, organism-based, Mesocricetus auratus; details: in vivo; procedure, shortened: as §1

## CCCc1cc(C(O)(C(F)(F)F)C(F)(F)F)cc(CCC)c1OCCCCN1C(=O)NC(C)(c2ccc(OC(C)C)cc2)C1=O (centres undefined)
Hamster [1]
  Activity: 98%
Hamster [2]
  Activity: 53%
[3]
  concentration at 6 h: 630 nM
Hamster [4]
  fold change (FC): 5.2
Hamster [5]
  fold change (FC): 1.4
Hamster [6]
  Activity: Dose-dependent effect
Hamster [7]
  fold change (FC): 1.5
Hamster [8]
  fold change (FC): 0.8
Hamster [9]
  Activity: 45%
[10]
  concentration at 1 h: 490 nM
Hamster [11]
  fold change (FC): 2.1
Hamster [12]
  Activity: 91%
Hamster [13]
  Activity: 145%
[14]
  Cmax: 600 nM
[15]
  concentration at 24 h: 100 nM
[16]
  concentration at 10 h: 110 nM
[17]
  Cp: 375 ng/mL
Hamster [18]
  Activity: 96%
[19]
  concentration at 4 h: 290 nM
Hamster [20]
  Activity: 92%
[21]
  Cp: 560 ng/mL
[22]
  Cp: 52 ng/mL
[23]
  concentration at 8 h: 420 nM
Hamster [24]
  fold change (FC): 1.3
Hamster [25]
  Activity: 112%
[26]
  Cp: 409 ng/mL
[27]
  Cp: 979 ng/mL
[28]
  Cp: 202 ng/mL
Hamster [29]
  Activity: 86%
Hamster [30]
  fold change (FC): 1
Hamster [31]
  fold change (FC): 4
[32]
  Cp: 529 ng/mL
[33]
  Cp: 641 ng/mL
[34]
  Cp: 528 ng/mL
